# Assay results: paper PMC8994735 (Targeted Oncology, 2021)
# Read-outs that look alike come from different tables or passages of the source.
# Test system: East Asian patients with advanced nonhematologic malignancies
# Type: in vivo, human
# Procedure, shortened: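 AEs were graded by NCI CTCAE v4.03 in all patients receiving ≥ 1 oral dose, given once daily or once weekly in 28-day cycles for up to 12 months. Follow-up lasted 30 days after the last dose. Entry required ECOG 0–1, fasting glucose ≤ 130 mg/dL and triglycerides ≤ 300 mg/dL. Summaries were descriptive.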
# [1] = QD dose escalation 2 mg (n = 3)
# [2] = QD dose escalation 3 mg (n = 6)
# [3] = QD dose escalation 4 mg (n = 7)
# [4] = QD dose escalation + expansion 3 mg (n = 12)
structure (smiles),measurement,setting,value
CC(C)n1nc(-c2ccc3oc(N)nc3c2)c2c(N)ncnc21 [sapanisertib],Tolerability,"East Asian patients, QD and QW",generally well-tolerated
same,AE decreased appetite,QD arm,50%
same,AE nausea,QD arm,50%
same,Treatment-related AE decreased appetite,QD arm,45%
same,Treatment-related AE nausea,QD arm,50%
same,Discontinued treatment due to AEs,"QD arm (myocardial infarction, diarrhea and gastrointestinal inflammation, rash maculo-papular)",three
same,AEs resulting in discontinuation,[1],1 (33) n (%)
same,AEs resulting in dose interruption,[1],1 (33) n (%)
same,AEs resulting in dose reduction,[1],0 n (%)
same,Any AE,[1],3 (100) n (%)
same,Any grade ≥ 3 AE,[1],1 (33) n (%)
same,On-study deaths,[1],0 n (%)
same,SAEs,[1],0 n (%)
same,Treatment-related AE,[1],3 (100) n (%)
same,Treatment-related SAEs,[1],0 n (%)
same,Treatment-related grade ≥ 3 AE,[1],1 (33) n (%)
same,AEs resulting in discontinuation,[2],0 n (%)
same,AEs resulting in dose interruption,[2],5 (83) n (%)
same,AEs resulting in dose reduction,[2],0 n (%)
same,Any AE,[2],6 (100) n (%)
same,Any grade ≥ 3 AE,[2],2 (33) n (%)
same,On-study deaths,[2],0 n (%)
same,SAEs,[2],2 (33) n (%)
same,Treatment-related AE,[2],6 (100) n (%)
same,Treatment-related SAEs,[2],0 n (%)
same,Treatment-related grade ≥ 3 AE,[2],0 n (%)
same,AEs resulting in discontinuation,[3],2 (29) n (%)
same,AEs resulting in dose interruption,[3],6 (86) n (%)
same,AEs resulting in dose reduction,[3],3 (43) n (%)
same,Any AE,[3],7 (100) n (%)
same,Any grade ≥ 3 AE,[3],6 (86) n (%)
same,On-study deaths,[3],0 n (%)
same,SAEs,[3],3 (43) n (%)
same,Treatment-related AE,[3],7 (100) n (%)
same,Treatment-related SAEs,[3],2 (29) n (%)
same,Treatment-related grade ≥ 3 AE,[3],6 (86) n (%)
same,AEs resulting in discontinuation,[4],0 n (%)
same,AEs resulting in dose interruption,[4],8 (67) n (%)
same,AEs resulting in dose reduction,[4],1 (8) n (%)
same,Any AE,[4],12 (100) n (%)
same,Any grade ≥ 3 AE,[4],7 (58) n (%)
same,On-study deaths,[4],0 n (%)
same,SAEs,[4],3 (25) n (%)
same,Treatment-related AE,[4],12 (100) n (%)
same,Treatment-related SAEs,[4],0 n (%)
same,Treatment-related grade ≥ 3 AE,[4],3 (25) n (%)
same,AEs resulting in discontinuation,QD dose expansion 3 mg (n = 6),0 n (%)
same,AEs resulting in dose interruption,QD dose expansion 3 mg (n = 6),3 (50) n (%)
same,AEs resulting in dose reduction,QD dose expansion 3 mg (n = 6),1 (17) n (%)
same,Any AE,QD dose expansion 3 mg (n = 6),6 (100) n (%)
same,Any grade ≥ 3 AE,QD dose expansion 3 mg (n = 6),5 (83) n (%)
same,On-study deaths,QD dose expansion 3 mg (n = 6),0 n (%)
same,SAEs,QD dose expansion 3 mg (n = 6),1 (17) n (%)
same,Treatment-related AE,QD dose expansion 3 mg (n = 6),6 (100) n (%)
same,Treatment-related SAEs,QD dose expansion 3 mg (n = 6),0 n (%)
same,Treatment-related grade ≥ 3 AE,QD dose expansion 3 mg (n = 6),3 (50) n (%)
same,AE by preferred term: Abdominal pain,QD dosing n = 22,3 (14) n (%)
same,AE by preferred term: Alanine aminotransferase increased,QD dosing n = 22,4 (18) n (%)
same,AE by preferred term: Anemia,QD dosing n = 22,5 (23) n (%)
same,AE by preferred term: Aspartate aminotransferase increased,QD dosing n = 22,6 (27) n (%)
same,AE by preferred term: Constipation,QD dosing n = 22,4 (18) n (%)
same,AE by preferred term: Decreased appetite,QD dosing n = 22,11 (50) n (%)
same,AE by preferred term: Diarrhea,QD dosing n = 22,2 (9) n (%)
same,AE by preferred term: Erythema,QD dosing n = 22,2 (9) n (%)
same,AE by preferred term: Erythema multiforme,QD dosing n = 22,2 (9) n (%)
same,AE by preferred term: Fatigue,QD dosing n = 22,7 (32) n (%)
same,AE by preferred term: Gamma-glutamyltransferase increased,QD dosing n = 22,2 (9) n (%)
same,AE by preferred term: Gastrointestinal inflammation,QD dosing n = 22,2 (9) n (%)
same,AE by preferred term: Headache,QD dosing n = 22,2 (9) n (%)
same,AE by preferred term: Hyperglycemia,QD dosing n = 22,9 (41) n (%)
same,AE by preferred term: Hypokalemia,QD dosing n = 22,3 (14) n (%)
same,AE by preferred term: Lymphocyte count decreased,QD dosing n = 22,4 (18) n (%)
same,AE by preferred term: Nausea,QD dosing n = 22,11 (50) n (%)
same,AE by preferred term: Neutrophil count decreased,QD dosing n = 22,2 (9) n (%)
same,AE by preferred term: Platelet count decreased,QD dosing n = 22,6 (27) n (%)
same,AE by preferred term: Pruritus,QD dosing n = 22,2 (9) n (%)
same,AE by preferred term: Pyrexia,QD dosing n = 22,4 (18) n (%)
same,AE by preferred term: Rash erythematous,QD dosing n = 22,2 (9) n (%)
same,AE by preferred term: Rash maculo-papular,QD dosing n = 22,5 (23) n (%)
same,AE by preferred term: Rash pustular,QD dosing n = 22,2 (9) n (%)
same,AE by preferred term: Stomatitis,QD dosing n = 22,14 (64) n (%)
same,AE by preferred term: Urticaria,QD dosing n = 22,3 (14) n (%)
same,AE by preferred term: Vomiting,QD dosing n = 22,5 (23) n (%)
same,AE by preferred term: Weight decreased,QD dosing n = 22,7 (32) n (%)
same,AE by preferred term: White blood cell count decreased,QD dosing n = 22,4 (18) n (%)
same,Grade ≥ 3 AE: Acute myocardial infarction,QD dosing n = 22,1 (5) n (%)
same,Grade ≥ 3 AE: Aspartate aminotransferase increased,QD dosing n = 22,1 (5) n (%)
same,Grade ≥ 3 AE: Blood creatine phosphokinase increased,QD dosing n = 22,1 (5) n (%)
same,Grade ≥ 3 AE: Decreased appetite,QD dosing n = 22,1 (5) n (%)
same,Grade ≥ 3 AE: Diarrhea,QD dosing n = 22,1 (5) n (%)
same,Grade ≥ 3 AE: Gamma-glutamyltransferase increased,QD dosing n = 22,1 (5) n (%)
same,Grade ≥ 3 AE: Gastrointestinal inflammation,QD dosing n = 22,1 (5) n (%)
same,Grade ≥ 3 AE: Genital herpes,QD dosing n = 22,1 (5) n (%)
same,Grade ≥ 3 AE: Gingivitis,QD dosing n = 22,1 (5) n (%)
same,Grade ≥ 3 AE: Jaundice cholestatic,QD dosing n = 22,1 (5) n (%)
same,Grade ≥ 3 AE: Lymphocyte count decreased,QD dosing n = 22,2 (9) n (%)
same,Grade ≥ 3 AE: Nausea,QD dosing n = 22,2 (9) n (%)
same,Grade ≥ 3 AE: Neutrophil count decreased,QD dosing n = 22,1 (5) n (%)
same,Grade ≥ 3 AE: Platelet count decreased,QD dosing n = 22,1 (5) n (%)
same,Grade ≥ 3 AE: Post herpetic neuralgia,QD dosing n = 22,1 (5) n (%)
same,Grade ≥ 3 AE: Pruritus,QD dosing n = 22,1 (5) n (%)
same,Grade ≥ 3 AE: Rash maculo-papular,QD dosing n = 22,2 (9) n (%)
same,Grade ≥ 3 AE: Rash pustular,QD dosing n = 22,1 (5) n (%)
same,Grade ≥ 3 AE: Renal impairment,QD dosing n = 22,1 (5) n (%)
same,Grade ≥ 3 AE: Sepsis,QD dosing n = 22,1 (5) n (%)
same,Grade ≥ 3 AE: Stomatitis,QD dosing n = 22,2 (9) n (%)
same,Grade ≥ 3 AE: Urticaria,QD dosing n = 22,1 (5) n (%)
same,Grade ≥ 3 AE: White blood cell count decreased,QD dosing n = 22,1 (5) n (%)
same,Patients with ≥ 1 grade 3 or higher AE,QD dosing n = 22,14 (64) n (%)
same,AEs resulting in discontinuation,QD total (n = 22),3 (14) n (%)
same,AEs resulting in dose interruption,QD total (n = 22),15 (68) n (%)
same,AEs resulting in dose reduction,QD total (n = 22),4 (18) n (%)
same,Any AE,QD total (n = 22),22 (100) n (%)
same,Any grade ≥ 3 AE,QD total (n = 22),14 (64) n (%)
same,On-study deaths,QD total (n = 22),0 n (%)
same,SAEs,QD total (n = 22),6 (27) n (%)
same,Treatment-related AE,QD total (n = 22),22 (100) n (%)
same,Treatment-related SAEs,QD total (n = 22),2 (9) n (%)
same,Treatment-related grade ≥ 3 AE,QD total (n = 22),10 (45) n (%)
same,AE alanine aminotransferase increased,QW arm,50%
same,AE aspartate aminotransferase increased,QW arm,50%
same,AE blood alkaline phosphatase increased,QW arm,67%
same,AE decreased appetite,QW arm,50%
same,AE hyperglycemia,QW arm,67%
same,AE nausea,QW arm,100%
same,AE stomatitis,QW arm,33%
same,AE weight decreased,QW arm,50%
